{"data": "Measurements gathered from unrelated publications", "cell line": "NCI-H23", "observed": "cell growth or viability", "note": "Each line is one published result; the experiments were not run side by side."}
{"SMILES": "CCc1n(Cc2ccc3ccccc3n2)cc[n+]1Cc1ccc2ccccc2n1", "test": "SRB", "endpoint": "TGI", "result": "8.66 µM"}
{"SMILES": "COc1ccc(C(=O)/C=C/c2cccc(Cl)c2Cl)cc1S(N)(=O)=O", "test": "SRB", "conditions": "48 h", "endpoint": "GI50", "result": "3.8 µM"}
{"SMILES": "Cc1cc(C)n(C(=S)[S][Au][PH](CCCCCC[PH]([Au][S]C(=S)n2nc(C)cc2C)(c2ccccc2)c2ccccc2)(c2ccccc2)c2ccccc2)n1", "test": "SRB", "endpoint": "GI50", "result": "1.54 µM"}
{"SMILES": "O=C1NC(=NCc2cccs2)S/C1=C\\c1ccc2ncccc2c1", "endpoint": "IC50", "result": "> 10 µM"}
{"SMILES": "COc1ccc(C(=O)/C=C/c2cc3c(cc2Br)OCO3)cc1S(N)(=O)=O", "test": "SRB", "conditions": "48 h", "endpoint": "GI50", "result": "4.3 µM"}
{"SMILES": "O=C(/C=C/c1ccc2c(=O)n(CC3CCCCC3)cnc2c1)NO", "test": "SRB", "conditions": "48 h", "endpoint": "IC50", "result": "2.29 µM"}
{"SMILES": "COc1ccc(C(=O)/C=C/c2cccc3ccccc23)cc1S(N)(=O)=O", "test": "SRB", "conditions": "10 µM", "endpoint": "inhibition", "result": "120%"}
{"SMILES": "c1ccc(-c2n(Cc3ccc4ccccc4c3)cc[n+]2Cc2ccc3ccccc3c2)cc1", "test": "SRB", "endpoint": "TGI", "result": "2.35 µM"}
{"SMILES": "O=C(/C=C/c1ccc2c(=O)n(CCO)cnc2c1)NO", "test": "SRB", "conditions": "48 h", "endpoint": "IC50", "result": "4.2 µM"}
{"SMILES": "COc1ccc(-c2ccc(-c3ccc(C(=N)N)nc3)s2)cc1Cl", "test": "SRB", "endpoint": "GI50", "result": "1.8 µM"}
{"SMILES": "CCCc1n(Cc2ccc3ccccc3n2)cc[n+]1Cc1ccc2ccccc2n1", "test": "SRB", "endpoint": "TGI", "result": "15 µM"}
{"SMILES": "COc1ccc(C(=O)/C=C/c2ccc3c(c2)OCCO3)cc1S(N)(=O)=O", "test": "SRB", "conditions": "10 µM", "endpoint": "inhibition", "result": "27%"}
{"SMILES": "Cc1cccc(-n2ncc(Br)c(Br)c2=O)c1", "test": "resazurin", "conditions": "96 h", "endpoint": "IC50", "result": "0.21 µM"}
{"SMILES": "O=C1Nc2ccccc2C1=NNc1nnc2n1N=C(c1ccccc1)CS2", "test": "SRB", "conditions": "10 µM", "endpoint": "inhibition", "result": "31%"}
{"SMILES": "CCc1n(Cc2ccc3ccccc3n2)cc[n+]1Cc1ccc2ccccc2c1", "test": "SRB", "endpoint": "TGI", "result": "3.23 µM"}
{"SMILES": "COc1ccc(C(=O)/C=C/c2cccc(Br)c2)cc1S(N)(=O)=O", "test": "SRB", "conditions": "10 µM", "endpoint": "inhibition", "result": "166%"}
{"SMILES": "C[C@]12CC[C@@H]3c4ccc(O)cc4CC[C@H]3[C@@H]1CC[C@@H]2O", "test": "ATP luminescence", "conditions": "72 h", "endpoint": "EC90", "result": "78.5 µM"}
